Key:
[1] = target: Histamine H1 receptor (Cavia porcellus) (UniProt P31389); assay: […] activity tested against histamine H1 receptor on guinea pig ileum; assay type: functional, tissue-based
Summary of the method: (§1)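 Isolated guinea pig ileum, standard functional H1 method. Each test run at least in triplicate.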

[2] = target: Histamine H2 receptor (Cavia porcellus) (UniProt P47747); assay: […] activity tested against histamine H2 receptor on guinea pig atrium; assay type: functional, tissue-based; details: Cardiac atrium
Summary of the method: (§2)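 Isolated, spontaneously beating guinea pig right atrium, standard functional H2 method. Each test run at least in triplicate.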

[3] = target: Histamine H3 receptor (Mus musculus) (UniProt P58406); assay: In vivo antagonistic activity was tested against histamine H3 receptor after oral administration to mouse; assay type: functional, organism-based
Summary of the method: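 Swiss mice dosed perorally. Read-out was the increase in brain Nτ-methylhistamine levels.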

[4] = target: T1, Histamine H3 receptor (Rattus norvegicus, UniProt Q9QYN8); assay: Binding affinity towards Histamine H3 receptor on synaptosomes from rat cerebral cortex; assay type: subcellular, Brain
Summary of the method: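 Rat cerebral cortex homogenized in ice-cold 50 mM Na2HPO4/KH2PO4, pH 7.5, then washed membranes after two differential centrifugations. Incubated 60 min at 25 °C with [3H]-(R)-α-methylhistamine and drugs at various concentrations. Stopped by ice-cold dilution, vacuum-filtered through glass-fibre filters, scintillation counted. Nonspecific binding defined with 3 µM thioperamide.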

[5] = target: T1, Histamine H3 receptor; assay: (§3) In vitro antagonistic activity tested against Histamine H3 receptor on synaptosomes from rat cerebral cortex; assay type: functional, subcellular, Brain
Summary of the method: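 Rat cerebral cortex synaptosomes preincubated 30 min at 37 °C with L-[3H]histidine (0.4 µM) in modified Krebs-Ringer, washed, resuspended in 2 mM K+ medium. […] Ki via Cheng-Prusoff; mean ± SEM, at least three determinations.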

[6] = target: T1, Histamine H3 receptor; assay: as §3; assay type: functional, subcellular, Brain; remark: listed apart in the source
Summary of the method: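 Preloaded 30 min with L-[3H]histidine (0.4 µM) at 37 °C in modified Krebs-Ringer. Washed, resuspended in 2 mM K+ medium, then depolarized 2 min with 2 or 30 mM K+ (final). […] Stopped by rapid centrifugation; liquid scintillation. Ki by Cheng-Prusoff; mean ± SEM, ≥3 determinations.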

[7] = target: T1, Histamine H3 receptor; assay: In vitro antagonistic activity against histamine H3 receptor on rat cerebral cortex; assay type: functional, tissue-based
Summary of the method: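 Synaptosomes were preloaded 30 min with L-[3H]histidine (0.4 µM) at 37 °C in modified Krebs-Ringer, then washed and resuspended in 2 mM K+ medium. […] The reaction was stopped by centrifugation and read by scintillation. Ki by Cheng-Prusoff, mean ± SEM, n≥3.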

[8] = target: Histamine H2 receptor (Cavia porcellus) (UniProt P47747); assay: […] activity against histamine H2 receptor on guinea pig atrium; assay type: functional, tissue-based; details: Cardiac atrium; summary of the method: as §2
[9] = target: Histamine H1 receptor (Cavia porcellus) (UniProt P31389); assay: […] activity against histamine H1 receptor on guinea pig ileum; assay type: functional, tissue-based; summary of the method: as §1

Chain of Histamine H1 receptor (Cavia porcellus) (P31389 whole entry): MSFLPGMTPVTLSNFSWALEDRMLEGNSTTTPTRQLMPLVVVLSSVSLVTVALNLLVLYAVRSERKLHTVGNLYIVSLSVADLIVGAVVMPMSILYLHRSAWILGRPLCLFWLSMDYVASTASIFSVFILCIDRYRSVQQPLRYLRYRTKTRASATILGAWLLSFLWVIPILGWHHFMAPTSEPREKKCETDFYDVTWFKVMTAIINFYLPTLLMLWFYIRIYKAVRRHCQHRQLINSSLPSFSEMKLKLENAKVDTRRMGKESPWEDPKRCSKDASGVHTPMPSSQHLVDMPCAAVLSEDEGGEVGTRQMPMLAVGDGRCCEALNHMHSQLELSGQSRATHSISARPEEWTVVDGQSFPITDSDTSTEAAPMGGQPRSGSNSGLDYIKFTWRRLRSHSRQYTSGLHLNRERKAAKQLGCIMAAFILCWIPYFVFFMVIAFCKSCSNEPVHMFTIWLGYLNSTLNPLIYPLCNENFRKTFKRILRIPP
T1 sequence (Q9QYN8 whole entry): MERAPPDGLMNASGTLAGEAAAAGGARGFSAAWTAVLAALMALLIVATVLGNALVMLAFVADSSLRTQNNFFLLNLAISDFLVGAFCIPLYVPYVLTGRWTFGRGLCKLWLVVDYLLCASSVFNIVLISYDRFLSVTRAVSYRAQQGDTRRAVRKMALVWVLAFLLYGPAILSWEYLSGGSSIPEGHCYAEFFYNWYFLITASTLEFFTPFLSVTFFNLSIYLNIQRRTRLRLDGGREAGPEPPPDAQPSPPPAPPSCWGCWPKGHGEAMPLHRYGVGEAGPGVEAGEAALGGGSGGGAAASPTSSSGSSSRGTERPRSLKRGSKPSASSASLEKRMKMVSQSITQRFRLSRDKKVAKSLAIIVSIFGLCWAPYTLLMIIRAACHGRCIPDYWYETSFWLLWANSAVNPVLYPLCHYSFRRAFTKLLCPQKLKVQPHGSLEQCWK
Chain of Histamine H3 receptor (Mus musculus) (P58406 whole entry): as the sequence (Q9QYN8 whole entry) above, with T15A, A286T, A290G, R387H, I389V counted along it
Chain of Histamine H2 receptor (Cavia porcellus) (P47747 whole entry): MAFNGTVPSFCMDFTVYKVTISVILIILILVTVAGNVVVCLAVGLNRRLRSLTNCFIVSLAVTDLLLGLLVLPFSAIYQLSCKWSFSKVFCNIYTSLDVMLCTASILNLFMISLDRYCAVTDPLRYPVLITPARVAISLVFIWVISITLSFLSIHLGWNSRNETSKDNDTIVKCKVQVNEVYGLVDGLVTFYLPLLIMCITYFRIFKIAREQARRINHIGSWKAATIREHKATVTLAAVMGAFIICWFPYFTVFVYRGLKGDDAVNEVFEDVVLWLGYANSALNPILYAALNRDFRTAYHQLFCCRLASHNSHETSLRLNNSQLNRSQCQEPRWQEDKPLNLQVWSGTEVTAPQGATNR

SMILES	-Log KB [1]	-Log KB [2]	Ki [4]	Ki [6]	further results
O=C(Nc1ccccc1I)OCCCc1c[nH]cn1	4.8	4.6	–	–	–
O=C(OCCCc1c[nH]cn1)c1ccc(I)cc1	4.2	4.5	–	–	–
OCCCc1c[nH]cn1	–	–	631 nM	–	ED50 [3]: > 10 mg/kg; Ki [5]: 398 nM
O=C(Cc1ccc(I)cc1)OCCCc1cnc[nH]1	–	–	12.6 nM	14 nM	–
O=C(OCCCc1c[nH]cn1)c1cccc(I)c1	4.8	3.8	3.98 nM	25 nM	–
Ic1ccc(OCCCc2c[nH]cn2)cc1	6.2	5.2	–	–	–
COc1ccc(CCC(=O)OCCCc2c[nH]cn2)cc1I	< 4	4.5	–	–	–
O=C(Cc1ccc(I)cc1)OCCCc1c[nH]cn1	4.5	3.6	–	–	–
Ic1ccc(CCCOCCCc2c[nH]cn2)cc1	5.2	5.1	7.94 nM	35 nM	–
Nc1c(I)cc(C(=O)OCCCc2cnc[nH]2)cc1I	–	–	31.6 nM	146 nM	–
S=C(NC1CCCCC1)N1CCC(c2cnc[nH]2)CC1 [THIOPERAMIDE]	–	–	–	–	Ki [7]: 2 nM; Kb [8]: > 10000 nM; Ki [5]: 3.98 nM
O=C(Nc1cccc(I)c1)OCCCc1c[nH]cn1	5.1	5.3	–	–	–
Cc1ccc(C(=O)OCCCc2c[nH]cn2)cc1I	4.9	4.2	–	–	–
O=C(Nc1ccccc1I)OCCCc1cnc[nH]1	–	–	25.1 nM	25 nM	–
Ic1ccc(OCCCc2cnc[nH]2)cc1	–	–	3.16 nM	22 nM	–
COc1ccc(CCC(=O)OCCCc2cnc[nH]2)cc1I	–	–	200 nM	232 nM	–
Cc1[nH]cnc1CSCCNC(=N)NCCCc1c[nH]cn1 [IMPROMIDINE]	–	–	–	–	Kb [9]: > 10000 nM; Kb [8]: 501 nM; Ki [5]: 63.1 nM

SMILES	-Log KB [1]	-Log KB [2]	Ki [4]	Ki [6]	further results
O=C(Nc1ccc(I)cc1)OCCCc1cnc[nH]1	–	–	7.94 nM	11 nM	Ki [5]: 10 nM
O=C(OCCCc1cnc[nH]1)c1ccc(I)cc1	–	–	7.94 nM	20 nM	–
O=C(CCCc1ccc(I)cc1)OCCCc1cnc[nH]1	–	–	31.6 nM	41 nM	–
Brc1ccc(COCCCc2c[nH]cn2)cc1	–	–	1.26 nM	14 nM	ED50 [3]: > 10 mg/kg; Kb [9]: 1260 nM; Kb [8]: 12600 nM
O=C(CCc1ccc(I)cc1)OCCCc1c[nH]cn1	4.8	3.6	79.4 nM	47 nM	–
Ic1cccc(OCCCc2c[nH]cn2)c1	6.2	5.6	–	–	–
Ic1cccc(OCCCc2cnc[nH]2)c1	–	–	2.51 nM	17 nM	–
O=C(NCc1ccc(I)cc1)OCCCc1c[nH]cn1	5.1	4.5	12.6 nM	12 nM	–
O=C(Nc1cccc(I)c1)OCCCc1cnc[nH]1	–	–	7.94 nM	16 nM	–
O=C(OCCCc1c[nH]cn1)c1ccccc1I	5.9	4.6	–	–	–
Nc1c(I)cc(C(=O)OCCCc2c[nH]cn2)cc1I	5.9	4.6	–	–	–
Ic1cccc(COCCCc2c[nH]cn2)c1	5.8	5.8	1.26 nM	7 nM	ED50 [3]: > 10 mg/kg
O=C(OCCCc1cnc[nH]1)c1ccccc1I	–	–	20 nM	39 nM	–
O=C(CCCc1ccc(I)cc1)OCCCc1c[nH]cn1	4.8	4	–	–	–
Ic1ccc(COCCCc2c[nH]cn2)cc1 [IODOPROXYFAN]	5.8	5.2	1 nM	5 nM	ED50 [3]: > 10 mg/kg
O=C(Nc1ccc(I)cc1)OCCCc1c[nH]cn1	4.4	5.3	–	–	ED50 [3]: > 10 mg/kg
Cc1ccc(C(=O)OCCCc2cnc[nH]2)cc1I	–	–	5.01 nM	30 nM	–

Reference: ChEMBL document CHEMBL1129520 (J Med Chem, 1996)
